According to ChEMBL document CHEMBL4715833, “Design, synthesis, in-vitro, in-vivo and in-silico studies of pyrrolidine-2,5-dione derivatives as multitarget anti-inflammatory agents” (Eur J Med Chem, 2020):
pIC50: −log10 of the molar value.

How the values were obtained:
[1] = biological target: T1, Polyunsaturated fatty acid 5-lipoxygenase (Homo sapiens, UniProt P09917); assay: Inhibition of recombinant human 5LOX expressed in baculovirus infected Sf insect cells using linoleic acid as substrate preincubated for 5 mins followed by substrate addition
T1 sequence (P09917 whole entry): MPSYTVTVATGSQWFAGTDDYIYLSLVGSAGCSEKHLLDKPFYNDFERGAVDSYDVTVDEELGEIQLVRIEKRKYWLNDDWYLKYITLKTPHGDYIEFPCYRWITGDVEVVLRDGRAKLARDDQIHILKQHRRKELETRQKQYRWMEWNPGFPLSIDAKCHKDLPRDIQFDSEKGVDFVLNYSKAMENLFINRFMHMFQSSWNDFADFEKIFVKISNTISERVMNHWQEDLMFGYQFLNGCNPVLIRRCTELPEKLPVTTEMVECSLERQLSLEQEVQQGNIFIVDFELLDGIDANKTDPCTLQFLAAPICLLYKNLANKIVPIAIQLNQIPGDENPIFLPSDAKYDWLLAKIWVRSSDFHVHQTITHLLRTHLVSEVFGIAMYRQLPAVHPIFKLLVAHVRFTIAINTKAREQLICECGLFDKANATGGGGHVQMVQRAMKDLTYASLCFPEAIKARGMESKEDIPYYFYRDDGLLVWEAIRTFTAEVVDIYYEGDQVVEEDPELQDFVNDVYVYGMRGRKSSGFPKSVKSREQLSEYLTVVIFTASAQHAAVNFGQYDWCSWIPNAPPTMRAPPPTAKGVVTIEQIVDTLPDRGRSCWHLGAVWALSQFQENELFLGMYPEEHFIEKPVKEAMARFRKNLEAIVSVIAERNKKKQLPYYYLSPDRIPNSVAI

[2] = Acute toxicity in Swiss albino mouse assessed as clinical changes in urinary incontinence at 1000 mg/kg, ip administered as single dose measured after 4 hrs; assay type: organism-based; settings: in vivo
Summary of the method: (§1)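 Swiss albino mice of either sex (30-35 g), kept at 22-25 °C on a 12 h light/dark cycle with free food and water. Single i.p. dose; controls received normal saline 10 mL/kg. Animals were watched at random for allergic or abnormal behavioural signs during the first 4 h.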

[3] = Acute toxicity in Swiss albino mouse assessed as clinical changes in skin at 1000 mg/kg, ip administered as single dose measured after 4 hrs; assay type: organism-based; settings: in vivo; summary of the method: as §1
[4] = Acute toxicity in Swiss albino mouse assessed as changes in circulatory signs at 1000 mg/kg, ip administered as single dose measured after 4 hrs; assay type: organism-based; settings: in vivo; summary of the method: as §1
Mus musculus [5] = assay: Antiinflammatory activity in ip dosed leukotriene-induced paw edema in Balb/c mouse assessed as inhibition of paw edema administered 1 hr prior to leukotriene challenge and measured up to 5 hrs; assay type: functional, organism-based; settings: time 2-6 hrs
Summary of the method: (§2)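 BALB/c mice of either sex (30–35 g), 8 per group, dosed i.p. with 10% DMSO, reference drug or compound (100 mg/kg). After 1 h, subplantar irritant: PGE2 0.01 µg/ml, bradykinin 20 µg/ml, histamine 0.1 ml of 1 mg/ml, or leukotriene 10 µg/ml.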

Mus musculus [6] = assay: Antiinflammatory activity against carrageenan-induced paw edema in Swiss mouse assessed as inhibition of paw edema at 100 mg/kg administered 30 mins prior to carrageenan challenge and measured after 5 hrs by […]-method (reference value: 7.31 +/- 3.204%); assay type: functional; settings: time 5.5 hrs
[7] = Acute toxicity in ip dosed Swiss albino mouse assessed as mortality administered as single dose; assay type: organism-based; settings: in vivo
Summary of the method: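 Swiss albino mice of either sex (30-35 g), housed at 22-25 °C with 12 h light/dark and free food and water. Single i.p. dose; the saline control got 10 mL/kg. Deaths were counted 24 h after dosing. Dose table lists groups of 8 male and 8 female mice given 5 to 2000 mg/kg.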

Mus musculus [8] = assay: Antiinflammatory activity against carrageenan-induced paw edema in Swiss mouse assessed as inhibition of paw edema at 50 mg/kg administered 30 mins prior to carrageenan challenge and measured after 4 hrs by […]-method (reference value: 14.46 +/- 1.568%); assay type: functional; settings: time 4.5 hrs
Homo sapiens = organism: Homo sapiens; assay: Selectivity index, ratio of IC50 for sheep COX1 to IC50 for recombinant human COX2 expressed in baculovirus infected Sf21 cells
Summary of the method: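 Enzymes activated for 5 min on ice with cofactor solution of 0.9 mM glutathione, hematin and 0.24 mM TMPD in 0.1 M Tris-HCl pH 8.0; COX-2 at 300 units/ml. Reaction started with 30 mM arachidonic acid stock, run 5 min, absorbance read at 570 nm. IC50 taken from inhibition-vs-concentration plots as means of three determinations. SI = IC50(COX-1)/IC50(COX-2).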

Mus musculus [9] = assay: Antiinflammatory activity against carrageenan-induced paw edema in Swiss mouse assessed as inhibition of paw edema at 25 mg/kg administered 30 mins prior to carrageenan challenge and measured after 1 hr by […]-method (reference value: 7.66 +/- 3.753%); assay type: functional; settings: 1.5 h, time 90 min
[10] = Acute toxicity in Swiss albino mouse assessed as change in clinical sign of eyes at 1000 mg/kg, ip administered as single dose measured after 4 hrs; assay type: organism-based; settings: in vivo; summary of the method: as §1
Mus musculus [11] = assay: Antiinflammatory activity against carrageenan-induced paw edema in Swiss mouse assessed as inhibition of paw edema at 100 mg/kg administered 30 mins prior to carrageenan challenge and measured after 1 hr by […]-method (reference value: 7.66 +/- 3.753%); assay type: functional; settings: 1.5 h, time 90 min
[12] = Acute toxicity in Swiss albino mouse assessed as clinical changes in fur at 1000 mg/kg, ip administered as single dose measured after 4 hrs; assay type: organism-based; settings: in vivo; summary of the method: as §1
[13] = Acute toxicity in Swiss albino mouse assessed as clinical changes in defecation at 1000 mg/kg, ip administered as single dose measured after 4 hrs; assay type: organism-based; settings: in vivo; summary of the method: as §1
Mus musculus [14] = assay: Antiinflammatory activity against carrageenan-induced paw edema in Swiss mouse assessed as inhibition of paw edema at 100 mg/kg administered 30 mins prior to carrageenan challenge and measured after 2 hrs by […]-method (reference value: 7.39 +/- 2.475%); assay type: functional; settings: time 2.5 hrs
Mus musculus [15] = assay: Antiinflammatory activity in bradykinin-induced paw edema in Balb/c mouse assessed as inhibition of paw edema at 100 mg/kg, ip administered 1 hr prior to bradykinin challenge and measured after 3 hrs relative to control; assay type: functional; settings: time 4 hrs; summary of the method: as §2
Mus musculus [16] = assay: Antiinflammatory activity against carrageenan-induced paw edema in Swiss mouse assessed as inhibition of paw edema at 25 mg/kg administered 30 mins prior to carrageenan challenge and measured after 4 hrs by […]-method (reference value: 14.46 +/- 1.568%); assay type: functional; settings: time 4.5 hrs
[17] = Acute toxicity in Swiss albino mouse assessed as change in clinical sign of mucus membrane at 1000 mg/kg, ip administered as single dose measured after 4 hrs; assay type: organism-based; settings: in vivo; summary of the method: as §1
Mus musculus [18] = assay: Antiinflammatory activity in leukotriene-induced paw edema in Balb/c mouse assessed as inhibition of paw edema at 100 mg/kg, ip administered 1 hr prior to leukotriene challenge and measured after 3 hrs relative to control; assay type: functional; settings: time 4 hrs; summary of the method: as §2
Mus musculus [19] = assay: Antiinflammatory activity in leukotriene-induced paw edema in Balb/c mouse assessed as inhibition of paw edema at 100 mg/kg, ip administered 1 hr prior to leukotriene challenge and measured after 2 hrs relative to control; assay type: functional; settings: time 3 hrs; summary of the method: as §2
[20] = Antiinflammatory activity assessed as inhibition of heat-induced albumin denaturation preincubated for 20 mins followed by heating at 51 degC and measured after 3 mins by UV-vis spectrophotometric method

Structure (SMILES) | pIC50 [1] | Activity [2] | Activity [3] | Activity [4] | inhibition (Mus musculus [5]) | inhibition in vivo at 100 mg/kg (Mus musculus [6]) | LD50 [7] | inhibition in vivo at 50 mg/kg (Mus musculus [8]) | Ratio IC50 (Homo sapiens) | inhibition in vivo at 25 mg/kg (Mus musculus [9]) | Activity [10] | inhibition in vivo at 100 mg/kg (Mus musculus [11]) | Activity [12] | Activity [13] | inhibition in vivo at 100 mg/kg (Mus musculus [14]) | inhibition in vivo at 100 mg/kg (Mus musculus [15]) | inhibition in vivo at 25 mg/kg (Mus musculus [16]) | Activity [17] | further results
Cc1ccc(C(=O)CC2CC(=O)N(c3ccc(S(N)(=O)=O)cc3)C2=O)cc1 (centres undefined) | 6.07 | Non-Toxic | Non-Toxic | Non-Toxic | Dose-dependent effect | 68.2% | 1000 mg/kg | 57.3% | 31.5 | 45.6% | Non-Toxic | 55.2% | Non-Toxic | Non-Toxic | 63.8% | 27.1% | 54.2% | Non-Toxic | inhibition in vivo at 100 mg/kg (Mus musculus [18]): 74.4%
O=C1CCCCC1C1CC(=O)N(Cc2ccccc2)C1=O (centres undefined) | 4.44 | Non-Toxic | Non-Toxic | Non-Toxic | Dose-dependent effect | 55.1% | 1000 mg/kg | 44.5% | 3.13 | 24.3% | Non-Toxic | 44.7% | Non-Toxic | Non-Toxic | 49.6% | 12.4% | 27.8% | Non-Toxic | inhibition in vivo at 100 mg/kg (Mus musculus [19]): 60.1%; pIC50 [20]: 4.61
